Rows were chosen to be rich in hits. Some 1.9% of all compounds tested hit in one or more screens of this group.
IDE inh: cellular human IDE inhibition. actives 0.41% (n = 320,000). HEK cells, FAbetaB cleavage, fluorescence polarization. P14735. inhibition, % at 5.59 µM;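 active means percent inhibition above the average of all tested compounds plus 3 SD, set per screening campaign, cut at about 16% in these data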;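 further: IDE supplied by intact live HEK cells; FP after avidin binding of uncleaved biotin substrate so inhibition keeps polarization high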
IDE cell activ: IDE (human) activation, cell-based. actives 0.073% (n = 340,000). AID 493087. activation, % at 5.96 µM. HEK cells, FAbeta-B cleavage, fluorescence polarization; 0% vehicle, 100% cell-free pure enzyme wells. P14735;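 active means activation above the mean of all tested compounds plus 3 SD, set per screening campaign, cut at about 17% in these data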
UBC13 inh: inhibitors of human UBC13 polyubiquitin chain formation; inhibition, % at 20 µM; actives 0.47% (n = 330,000); TR-FRET; P61088; in the data active means inhibition above about 45%, passing the limit was not always enough
Target sequence (P61088 whole entry, looked up): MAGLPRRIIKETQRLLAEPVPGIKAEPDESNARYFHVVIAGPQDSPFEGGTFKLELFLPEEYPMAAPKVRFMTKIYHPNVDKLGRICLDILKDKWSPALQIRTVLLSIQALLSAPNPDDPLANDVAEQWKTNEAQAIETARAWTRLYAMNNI
PHOSPHO1 block: blocks human PHOSPHO1 phosphatase activity; Q8TCT1; recombinant PHOSPHO1, absorbance phosphatase assay; inhibition, % at 13.3 µM; actives 1.1% (n = 290,000); in the data active means inhibition above about 60%
procasp3 activ: activates human procaspase-3 | P42574 | recombinant procaspase-3 D3A, Ac-DEVD-pNA absorbance 405 nm | activation, % at 8.5 µM | actives 0.11% (n = 330,000);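 active means activation above the mean of all tested compounds plus 3 SD, cut at about 21% in these data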
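assay system = Procaspase-3 D3A mutant | signal = absorbance at 405 nm, 0 and 120 min | times = 1 h preincubation plus 2 h reaction at 25 °C | repeats = single replicate | read-out = % activation between DMSO and enzyme-spiked controls | medium = Zinc-free HEPES saline buffer with Triton X-100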
procasp7 counter: counter-screen: procaspase-7 (human) activation | P55210 | recombinant procaspase-7, Ac-DEVD-pNA absorbance 405 nm; D23A/D198A/D206A triple mutant, cannot self-cleave; scale: DMSO 0, 5 µM enzyme 100 | activation, % at 8.5 µM | actives 0.093% (n = 330,000);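 active means percent activation above the screen-wide mean plus 3 SD, cut at about 25% in these data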
Target sequence (P55210 whole entry D23A/D198A/D206A): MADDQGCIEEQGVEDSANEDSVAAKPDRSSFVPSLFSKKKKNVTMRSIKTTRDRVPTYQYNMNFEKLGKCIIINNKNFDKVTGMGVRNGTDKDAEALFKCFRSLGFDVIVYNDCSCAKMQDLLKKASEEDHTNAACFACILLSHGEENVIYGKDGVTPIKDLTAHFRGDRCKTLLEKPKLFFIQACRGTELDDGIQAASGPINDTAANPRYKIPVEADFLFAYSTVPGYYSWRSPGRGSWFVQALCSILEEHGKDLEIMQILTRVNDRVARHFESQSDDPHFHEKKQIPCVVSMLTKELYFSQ
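signal = Epi-absorbance of released pNA at 405 nm, two timepoints | assay system = Uncleavable procaspase-7 mutant enzyme | reagent = Ac-DEVD-pNA substrate, 400 µM as added | times = 1 h enzyme–compound preincubation and 2 h substrate reaction, both 25 °C | benchmarks = low DMSO alone, high DMSO plus 5 µM PC-7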
Casp3 UBC13 ctr: counter-screen for UBC13 inhibitors: human caspase-3 inhibition; Recombinant caspase-3, Caspase-Glo 3/7 luminescence, 60 min; actives 4% (n = 1,400); shares compounds with UBC13 inh; inhibition, % at 20 µM;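 active means mean inhibition across replicates above about 26%, limit read from the data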
UBC13 confirm: confirmation of human UBC13 polyubiquitin inhibitors. shares compounds with UBC13 inh. inhibition, % at 10 µM. actives 68% (n = 1,400). UBC13 polyubiquitination, TR-FRET, biochemical; in the data active means inhibition above about 45%
A number is an active result; i = inactive; nt = not tested or not shown.

SMILES | IDE inh | IDE cell activ | UBC13 inh | PHOSPHO1 block | procasp3 activ | procasp7 counter | Casp3 UBC13 ctr | UBC13 confirm
Cc1ccc2nc(/N=C(\N)NC(=O)NC3CCCCC3)nc(C)c2c1 | i | nt | 49 | i | i | i | i | 68
CN(C(=O)c1cccc(NC(=O)Cc2cccc(NC(=O)C3CCCN(C(=O)c4ccccc4)C3)c2)c1)C1CCC1 (stereo unspecified) | nt | i | nt | nt | nt | nt | nt | nt
CCN(CC)CCOc1ccc(/C(=C(\Cl)c2ccccc2)c2ccccc2)cc1 | i | i | 74.1 | nt | i | i | i | 80.8
Cc1ccc(OCC(=O)NNC(=O)C2CCN(c3ncnc4sc(C)c(C)c34)CC2)cc1 | i | i | i | nt | i | i | nt | nt
CCCCCc1ccc(OCCCC[n+]2ccccc2)c(CCCCC)c1 | i | i | 59.1 | i | i | i | i | 84.4
Nc1cc(=O)[nH]c(SCC(=O)Nc2ccc(Oc3ccccc3)cc2)n1 | i | i | i | i | i | i | nt | nt
O=C(COC(=O)c1cc(=O)[nH]c(=O)[nH]1)Nc1cccc(Cl)c1 | i | i | 66 | nt | i | i | i | 51
CCCc1nnc(NC(=O)c2nc(S(=O)(=O)Cc3cccc(C)c3)ncc2Cl)s1 | i | i | 54 | i | i | i | i | 62
CCC(=O)NC(=S)NNC(=O)c1ccc(O)cc1 | i | i | 86 | 81 | i | i | i | 101
CC(C)c1ccc(OCC(=O)NNC(=S)NC(=O)C2CC2)cc1 | i | i | 62 | i | i | i | i | 99
O=C(CCCN1C(=O)/C(=C/c2ccccc2Cl)SC1=S)NNC(=O)c1ccc(Cl)cc1 | i | i | 58 | i | i | i | i | 83
Cc1cc(C)[n+](Cc2ccccc2)cc1C(N)=O | i | i | i | nt | i | i | nt | nt
CS(=O)(=O)c1ccccc1-c1nnc(NC(=O)c2cccc(N3C(=O)CCC3=O)c2)o1 | i | i | i | nt | i | i | nt | nt
CC(Sc1ccccc1)C(=O)Nc1ccc(N2CCOCC2)cc1 (stereo unspecified) | i | i | i | i | i | i | nt | nt
Cc1ccc(S(=O)(=O)N2CCC3(CC2)OCCO3)cc1 | i | i | i | i | i | i | nt | nt
CCOC(=O)N1CCN(C(=O)/C=C/c2ccc(C(C)(C)C)cc2)CC1 | i | i | i | i | i | i | nt | nt
Cn1c(SCCOc2cccc(Cl)c2)nnc1-c1ccncc1 | i | i | i | i | i | i | nt | nt
C#CCOCCOCCOCCNc1nc(N2CCN(C(=O)C([C@@H](C)CC)n3cc(C(N)COC(=O)C(F)(F)F)nn3)CC2)nc(N2CCN(C(=O)[C@H](Cc3cc4ccccc4[nH]3)n3cc(C(N)CO)nn3)CC2)n1 (stereo partly specified) | i | nt | 69 | nt | i | i | i | i
Cc1nc(SCC(=O)N2CCOCC2)c2c(=O)n(C)c(=O)n(CC(C)C)c2n1 | i | i | i | nt | i | i | nt | nt
CC(C)Cn1c(SCC(=O)N2CCN(S(=O)(=O)c3ccccc3)CC2)nc2ccccc21 | i | i | i | i | i | i | nt | nt
Cc1ccc(C(=O)N/C(=C\c2ccc(-c3cccc([N+](=O)[O-])c3)o2)C(=O)NCCCN(C)C)cc1 | i | i | 48 | i | i | i | i | 63
Cc1cc(C)cc(N(C(=O)c2snc(C(N)=O)c2N)C(C(=O)NCC2CCCO2)c2cccs2)c1 (stereo unspecified) | i | nt | 66 | i | i | i | i | 71
Cc1ccc(C(C(=O)NCC2CCCO2)N(C(=O)c2snc(C(N)=O)c2N)c2ccc3c(c2)OCCO3)cc1 (stereo unspecified) | i | i | 56 | i | i | i | i | 79
CCCCCc1ccc(OCCCC[n+]2cccc(C)c2)c(CCCCC)c1 | i | i | 59.4 | i | i | i | i | 89.7
CCN(CCNCC(O)COCc1ccc(Cl)cc1)c1cccc(C)c1 (stereo unspecified) | i | i | i | i | i | i | nt | nt
SMILES | IDE inh | IDE cell activ | UBC13 inh | PHOSPHO1 block | procasp3 activ | procasp7 counter | Casp3 UBC13 ctr | UBC13 confirm
C/C(=N\NC(=O)CSCc1ccc([N+](=O)[O-])cc1)c1ccccc1O | i | i | 84 | i | i | i | i | 95
COC(=O)c1ccccc1S(=O)(=O)N1CCC(C(=O)N2CCC2)CC1 | i | i | 79 | nt | i | i | i | 64
O=C(Cc1cccc(NC(=O)C2CCN(C(=O)CCc3ccccc3)CC2)c1)Nc1cccc(C(=O)N2CCCCC2)c1 | nt | i | nt | nt | nt | nt | nt | nt
CN1CCS/C1=C\C=C1/SC(=S)N(CC(=O)O)C1=O | nt | i | nt | i | nt | nt | nt | nt
CCCOc1ccc(/C=N/NC(=O)CSCc2ccc([N+](=O)[O-])cc2)cc1OCC | i | i | 90 | i | i | i | i | 93
CCOC(=O)N1CCN(C(=O)C(=O)Nc2sc3c(c2C(N)=O)CC(C)(C)OC3)CC1 | i | i | 63 | i | i | i | i | 90
CCN1C(N(C)C)=NC[C@@H]1Cc1ccccc1 | i | i | i | nt | i | i | nt | nt
CCc1nnc(NS(=O)(=O)c2ccc(NCc3ccccc3O)cc2)s1 | i | i | i | i | i | i | nt | nt
CCC(C)(C)c1ccc(OCCCC[n+]2ccccc2)c(C(C)(C)CC)c1 | i | i | 65.5 | i | i | i | i | 97.8
CCOC(=O)C1(CCCc2ccccc2)CCN(C(=O)c2cncs2)CC1 | i | i | i | i | i | i | nt | nt
CC(=O)c1cccc(N(C(=O)CNC(=O)c2ccco2)C(C(=O)NC2CCCC2)c2ccncc2)c1 (stereo unspecified) | i | i | i | i | i | i | nt | nt
CN(Cc1cccc(Cl)c1Cl)C(=O)c1cc(S(=O)(=O)N2CCOCC2)ccc1F | i | i | i | nt | i | i | nt | nt
Cc1ccc(C(C(=O)NCC2CCCO2)N(C(=O)c2snc(C(N)=O)c2N)c2ccc(C)c(C)c2)o1 (stereo unspecified) | i | i | 65 | i | i | i | i | 70
Cc1ccc(C)c(NC(=O)CSc2nc3c(c(=O)n2C)SC(C)C3)c1 (stereo unspecified) | i | i | i | i | i | i | nt | nt
Cc1cc(C)cc(N(C(=O)c2snc(C(N)=O)c2N)C(C(=O)NCC2CCCO2)c2ccc(C)o2)c1 (stereo unspecified) | i | i | 60 | i | i | i | i | 49
Cc1ccc(OCC(=O)NNC(=S)NC(=O)C2CC2)c(C)c1 | nt | i | 85 | i | nt | nt | i | 106
N=c1n(CC(=O)c2ccc(Br)cc2)c2ccccc2n1Cc1ccccc1 | i | i | 57 | nt | i | i | i | 61

Screening data as filed in PubChem BioAssay.
